Reference: ChEMBL document CHEMBL3351723, “New derivatives of lupane triterpenoids disturb breast cancer mitochondria and induce cell death” (Bioorg Med Chem, 2014)
Calls of active or inactive are those of the source. No cut-off for these calls is given here.

Columns and labels:
Liver microsome [1] = assay: Effect on mitochondrial transmembrane potential in Wistar Han rat liver mitochondria energized with succinate assessed as ADP depolarization at 1.333 ug/mg of protein (reference value: 34.7 +/- 1.4 mV); type: functional
Liver microsome [2] = assay: Effect on mitochondrial transmembrane potential in Wistar Han rat liver mitochondria energized with succinate assessed as ADP depolarization at 0.067 ug/mg of protein (reference value: 34.7 +/- 1.4 mV); type: functional
Liver microsome [3] = assay: Effect on mitochondrial transmembrane potential in Wistar Han rat liver mitochondria energized with succinate assessed as mitochondrial transmembrane electropotential at 0.667 ug/mg of protein (reference value: 216.0 +/- 7.4 mV); type: functional
Summary of the method: (§1)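 Isolated male Wistar rat liver mitochondria (1.5 mg protein) in 125 mM sucrose, 65 mM KCl, 5 mM KH2PO4, 2.5 mM MgCl2, 5 mM HEPES pH 7.4, 30°C, with 3 μM TPP+. Compound added for 1 min, then 10 mM succinate plus 3 μM rotenone. State 3 started with ADP (83.3 nmol/mg protein). ΔΨ read with a TPP+-selective electrode and calculated by the Kamo equation without binding correction.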

Liver microsome [4] = assay: Effect on mitochondrial transmembrane potential in Wistar Han rat liver mitochondria energized with succinate assessed as time duration of lag phase at 0.333 ug/mg of protein (reference value: 82.8 +/- 23.5 sec); type: functional; summary of the method: as §1
Liver microsome [5] = assay: Effect on mitochondrial transmembrane potential in Wistar Han rat liver mitochondria energized with succinate assessed as mitochondrial transmembrane electropotential at 0.333 ug/mg of protein (reference value: 216.0 +/- 7.4 mV); type: functional
Liver microsome [6] = assay: Effect on mitochondrial transmembrane potential in Wistar Han rat liver mitochondria energized with succinate assessed as time duration of lag phase at 1.333 ug/mg of protein (reference value: 82.8 +/- 23.5 sec); type: functional; summary of the method: as §1
Liver microsome [7] = assay: Effect on mitochondrial transmembrane potential in Wistar Han rat liver mitochondria energized with succinate assessed as ADP depolarization at 0.667 ug/mg of protein (reference value: 34.7 +/- 1.4 mV); type: functional
Liver microsome [8] = assay: Effect on mitochondrial transmembrane potential in Wistar Han rat liver mitochondria energized with succinate assessed as mitochondrial transmembrane electropotential at 0.06 ug/mg of protein (reference value: 216.0 +/- 7.4 mV); type: functional
Liver microsome [9] = assay: Effect on mitochondrial transmembrane potential in Wistar Han rat liver mitochondria energized with succinate assessed as time duration of lag phase at 0.067 ug/mg of protein (reference value: 82.8 +/- 23.5 sec); type: functional; summary of the method: as §1
Liver microsome [10] = assay: Effect on mitochondrial transmembrane potential in Wistar Han rat liver mitochondria energized with succinate assessed as time duration of lag phase at 1.333 ug/mg of protein (reference value: 33.0 +/- 4.6 sec); type: functional; summary of the method: as §1
Liver microsome [11] = assay: Effect on mitochondrial transmembrane potential in Wistar Han rat liver mitochondria energized with succinate assessed as ADP depolarization at 0.333 ug/mg of protein (reference value: 25.3 +/- 2.1 mV); type: functional
MCF7 = assay: Cytotoxicity against human MCF7 cells at 0.125 to 2 ug/ml after 1 to 5 days by sulforhodamine B assay; type: functional, cell-based
Summary of the method: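 Sulforhodamine B growth assay in high-glucose DMEM with 10% FBS. Cancer cells seeded at 1×10^4 cells/ml; compound (0.125–2 μg/ml) added 24 h after seeding and left for 1, 3 or 5 days. Cells fixed, total mass stained. Expressed as % of untreated cells at the same time point. Mean ± SEM, five independent experiments.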

Liver microsome [12] = assay: Effect on mitochondrial transmembrane potential in Wistar Han rat liver mitochondria energized with succinate assessed as mitochondrial transmembrane electropotential at 1.333 ug/mg of protein (reference value: 204.2 +/- 5.6 mV); type: functional; summary of the method: as §1
Liver microsome [13] = assay: Effect on mitochondrial transmembrane potential in Wistar Han rat liver mitochondria energized with succinate assessed as mitochondrial transmembrane electropotential at 0.333 ug/mg of protein (reference value: 204.2 +/- 5.6 mV); type: functional
Liver microsome [14] = assay: Effect on mitochondrial transmembrane potential in Wistar Han rat liver mitochondria energized with succinate assessed as ADP depolarization at 0.667 ug/mg of protein (reference value: 25.3 +/- 2.1 mV); type: functional
Hs-578T = assay: Cytotoxicity against human Hs578T cells assessed as decrease in live cells at 1 ug/ml for 24 to 48 hrs by flow cytometry; type: functional
Summary of the method: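 Hs578T seeded at 2.5×10^4 cells/ml, exposed to 1 μg/ml or DMSO for 24 and 48 h. Cells trypsinized and resuspended in HEPES-buffered saline with 15 mM glucose. Stained 15 min at 37°C with 1 μM ethidium homodimer and 0.1 μM calcein-AM. Green (calcein) and red (ethidium homodimer) signals read by flow cytometry. Mean ± SEM, 6 experiments.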

[15] = tested on: Liver mitochondria (Rattus norvegicus); assay: Effect on mitochondrial transmembrane potential in Wistar Han rat liver mitochondria energized with succinate assessed as time duration of lag phase at 0.333 ug/mg of protein (reference value: 40.5 +/- 4.5 sec)
Liver microsome [16] = assay: Effect on mitochondrial transmembrane potential in Wistar Han rat liver mitochondria energized with succinate assessed as ADP depolarization at 0.133 ug/mg of protein (reference value: 23.9 +/- 3.3 mV); type: functional
Liver microsome [17] = assay: Effect on mitochondrial transmembrane potential in Wistar Han rat liver mitochondria energized with succinate assessed as ADP depolarization at 1.333 ug/mg of protein (reference value: 23.9 +/- 3.3 mV); type: functional
Liver microsome [18] = assay: Effect on mitochondrial transmembrane potential in Wistar Han rat liver mitochondria energized with succinate assessed as mitochondrial transmembrane electropotential at 0.333 ug/mg of protein (reference value: 198.0 +/- 5.6 mV); type: functional
Liver microsome [19] = assay: Effect on mitochondrial transmembrane potential in Wistar Han rat liver mitochondria energized with succinate assessed as time duration of lag phase at 0.133 ug/mg of protein (reference value: 40.5 +/- 4.5 sec); type: functional; summary of the method: as §1
Liver microsome [20] = assay: Effect on mitochondrial transmembrane potential in Wistar Han rat liver mitochondria energized with succinate assessed as time duration of lag phase at 0.067 ug/mg of protein (reference value: 40.5 +/- 4.5 sec); type: functional; summary of the method: as §1
[21] = tested on: Liver mitochondria (Rattus norvegicus); assay: Effect on mitochondrial transmembrane potential in Wistar Han rat liver mitochondria energized with succinate assessed as time duration of lag phase at 0.667 ug/mg of protein (reference value: 40.5 +/- 4.5 sec)
Liver microsome [22] = assay: Effect on mitochondrial transmembrane potential in Wistar Han rat liver mitochondria energized with succinate assessed as ADP depolarization at 0.667 ug/mg of protein (reference value: 34.6 +/- 1.9 mV); type: functional
Liver microsome [23] = assay: Effect on mitochondrial transmembrane potential in Wistar Han rat liver mitochondria energized with succinate assessed as time duration of lag phase at 0.333 ug/mg of protein Rvb = 46.7 +/- 3.9 sec); type: functional; summary of the method: as §1
Liver microsome [24] = assay: Effect on mitochondrial transmembrane potential in Wistar Han rat liver mitochondria energized with succinate assessed as time duration of lag phase at 0.067 ug/mg of protein (reference value: 46.7 +/- 3.9 sec); type: functional; summary of the method: as §1

## C=C(C)[C@@H]1CC[C@]2(COC(=O)C[n+]3ccc(N(C)C)cc3)CC[C@]3(C)[C@H](CC[C@@H]4[C@@]5(C)CC[C@H](OC(=O)C[n+]6ccc(N(C)C)cc6)C(C)(C)[C@@H]5CC[C@]43C)[C@@H]12.[Cl-].[Cl-]
Liver microsome [1]
  Activity: 25.2 mV
Liver microsome [2]
  Activity: 28.4 mV
Liver microsome [3]
  Activity: 206 mV
Liver microsome [4]
  TIME: 0.0217 h
Liver microsome [5]
  Activity: 208 mV
Liver microsome [6]
  TIME: 0.033 h
Liver microsome [7]
  Activity: 28.6 mV
Liver microsome [8]
  Activity: 209 mV
Liver microsome [9]
  TIME: 0.0219 h

## C=C(C)[C@@H]1CC[C@]2(COC(=O)CC[n+]3ccc(N(C)C)cc3)CC[C@]3(C)[C@H](CC[C@@H]4[C@@]5(C)CC[C@H](OC(=O)CC[n+]6ccc(N(C)C)cc6)C(C)(C)[C@@H]5CC[C@]43C)[C@@H]12.[Cl-].[Cl-]
Liver microsome [10]
  TIME: 0.00983 h
Liver microsome [11]
  Activity: 27.1 mV
MCF7
  inhibition: Active
Liver microsome [12]
  Activity: 199 mV
Liver microsome [13]
  Activity: 204 mV
Liver microsome [14]
  Activity: 23.1 mV
Hs-578T
  inhibition: Active

## C=C(C)[C@@H]1CC[C@]2(COC(=O)C(CC)[n+]3ccc(N(C)C)cc3)CC[C@]3(C)[C@H](CC[C@@H]4[C@@]5(C)CC[C@H](OC(=O)C(CC)[n+]6ccc(N(C)C)cc6)C(C)(C)[C@@H]5CC[C@]43C)[C@@H]12 (stereo partly specified)
[15]
  TIME: 0.0121 h
Liver microsome [16]
  Activity: 23.2 mV
Liver microsome [17]
  Activity: 21.8 mV
Liver microsome [18]
  Activity: 193 mV
Liver microsome [19]
  TIME: 0.0122 h
Liver microsome [20]
  TIME: 0.0123 h
[21]
  TIME: 0.0117 h

## C=C(C)[C@@H]1CC[C@]2(COC(=O)C[N+](C)(C)C(C)C)CC[C@]3(C)[C@H](CC[C@@H]4[C@@]5(C)CC[C@H](OC(=O)C[N+](C)(C)C(C)C)C(C)(C)[C@@H]5CC[C@]43C)[C@@H]12.[Cl-].[Cl-]
Liver microsome [22]
  Activity: 21.9 mV
Liver microsome [23]
  TIME: 0.0129 h
Liver microsome [24]
  TIME: 0.0139 h
